Results published in ChEMBL document CHEMBL5712912, “Abnormal overexpression of G9a in melanoma cells promotes cancer progression via upregulation of the Notch1 signaling pathway” (Aging (Albany NY), 2020).
The source made the active and inactive calls. No cut-off for these calls is given here.

Experiments:
M14 [1] = test: Antimigratory activity against human M14 cells at 2 uM by transwell assay; format: functional, cell-based
How it was run: (§1)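 Transwell assay in M14 or A375 cells cultured in high-glucose DMEM with 10% FBS and penicillin/streptomycin; NICD overexpression plasmid transfected with Lipofectamine 2000. Invasion inserts coated with Matrigel diluted 1:6 in serum-free 1640 medium and set at 37 °C for 4 h; migration inserts uncoated, 5000 cells seeded. Control cells received DMSO. Migrated or invaded cells counted.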

[2] = molecular target: T1, Histone-lysine N-methyltransferase EHMT2 (Homo sapiens) (UniProt Q96KQ7); test: Inhibition of G9a in human A-375 cells assessed as decrease in Notch1 expression at 2 uM by Western blot analysis; format: cell-based
T1 sequence (whole entry): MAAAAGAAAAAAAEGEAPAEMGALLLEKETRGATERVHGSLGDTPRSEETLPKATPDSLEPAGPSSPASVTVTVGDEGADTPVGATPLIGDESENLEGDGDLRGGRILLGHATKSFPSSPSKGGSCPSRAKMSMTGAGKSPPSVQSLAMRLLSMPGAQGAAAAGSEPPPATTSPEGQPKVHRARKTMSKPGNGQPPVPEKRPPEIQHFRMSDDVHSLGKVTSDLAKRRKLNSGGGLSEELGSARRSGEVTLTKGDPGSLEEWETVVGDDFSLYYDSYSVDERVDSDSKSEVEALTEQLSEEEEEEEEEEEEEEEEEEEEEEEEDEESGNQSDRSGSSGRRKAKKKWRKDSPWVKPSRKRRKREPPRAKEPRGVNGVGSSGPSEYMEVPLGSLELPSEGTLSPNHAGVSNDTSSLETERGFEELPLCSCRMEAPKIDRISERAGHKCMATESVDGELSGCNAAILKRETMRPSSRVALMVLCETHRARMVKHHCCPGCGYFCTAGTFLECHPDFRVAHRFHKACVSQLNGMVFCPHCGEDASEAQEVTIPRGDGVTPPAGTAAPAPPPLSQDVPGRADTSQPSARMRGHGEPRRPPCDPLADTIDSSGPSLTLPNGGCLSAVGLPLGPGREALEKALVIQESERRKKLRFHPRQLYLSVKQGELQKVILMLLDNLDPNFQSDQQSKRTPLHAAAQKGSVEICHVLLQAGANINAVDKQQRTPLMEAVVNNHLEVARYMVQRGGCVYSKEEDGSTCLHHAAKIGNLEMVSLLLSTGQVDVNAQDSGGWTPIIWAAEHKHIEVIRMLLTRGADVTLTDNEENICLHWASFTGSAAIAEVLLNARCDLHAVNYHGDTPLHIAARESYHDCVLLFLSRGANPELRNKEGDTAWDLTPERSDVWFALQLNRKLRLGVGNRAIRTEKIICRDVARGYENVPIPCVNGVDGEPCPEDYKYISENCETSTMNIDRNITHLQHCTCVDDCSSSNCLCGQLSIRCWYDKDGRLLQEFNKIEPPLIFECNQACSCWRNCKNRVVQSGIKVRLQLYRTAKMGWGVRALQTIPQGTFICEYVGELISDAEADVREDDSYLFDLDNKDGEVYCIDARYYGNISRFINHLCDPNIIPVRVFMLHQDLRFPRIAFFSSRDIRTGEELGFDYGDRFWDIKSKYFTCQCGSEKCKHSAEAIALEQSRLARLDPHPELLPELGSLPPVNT

A-375 [3] = test: Induction of apoptosis in human A-375 cells overexpressing […] assessed as late apoptotic cells by Annexin V-FITC/PI staining based flow cytometry (Rvb-3.10%); format: functional; details: dose 2 µM
A-375 [4] = test: Induction of apoptosis in human A-375 cells assessed as necrotic cells at 2 uM by Annexin V-FITC/PI staining based flow cytometry (reference value: 1.34%); format: functional
M14 [5] = test: Induction of apoptosis in human M14 cells assessed as reduction in Bcl-2 expression at 2 uM by Western blot analysis; format: functional, cell-based
A-375 [6] = test: Induction of apoptosis in human A-375 cells assessed as reduction in Bcl-2 expression at 2 uM by Western blot analysis; format: functional, cell-based
[7] = molecular target: T1, Histone-lysine N-methyltransferase EHMT2 (Homo sapiens); test: Inhibition of G9a in human M14 cells assessed as reduction in AKT phosphorylation at 2 uM by Western blot analysis; format: cell-based
A-375 [8] = test: Antiinvasive activity against human A-375 cells at 2 uM by transwell assay; format: functional, cell-based; how it was run: as §1
M14 [9] = test: Induction of apoptosis in human M14 cells overexpressing NCID assessed as early apoptotic cells by Annexin V-FITC/PI staining based flow cytometry (Rvb-0.43%); format: functional; details: dose 2 µM
M14 [10] = test: Induction of apoptosis in human M14 cells assessed as early apoptotic cells at 2 uM by Annexin V-FITC/PI staining based flow cytometry (reference value: 0.43%); format: functional
[11] = molecular target: T1, Histone-lysine N-methyltransferase EHMT2 (Homo sapiens); test: Inhibition of G9a in human A-375 cells assessed as reduction in AKT phosphorylation at 2 uM by Western blot analysis; format: cell-based
[12] = molecular target: T1, Histone-lysine N-methyltransferase EHMT2 (Homo sapiens); test: Inhibition of G9a in human M14 cells assessed as decrease in Notch1 expression at 2 uM by Western blot analysis; format: cell-based
A-375 [13] = test: Induction of apoptosis in human A-375 cells assessed as late apoptotic cells at 2 uM by Annexin V-FITC/PI staining based flow cytometry (reference value: 3.10%); format: functional
M14 [14] = test: Induction of apoptosis in human M14 cells overexpressing NCID assessed as necrotic cells by Annexin V-FITC/PI staining based flow cytometry (Rvb-1.34%); format: functional; details: dose 2 µM
M14 [15] = test: Induction of apoptosis in human M14 cells assessed as necrotic cells at 2 uM by Annexin V-FITC/PI staining based flow cytometry (reference value: 1.34%); format: functional
A-375 [16] = test: Antiproliferative activity against human A-375 cells overexpressing NICD assessed as reduction in cell proliferation at 2 uM by CCK-8 assay; format: functional, cell-based
How it was run: (§2)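 CCK8 proliferation assay. M14 or A375 cells, NICD plasmid-transfected where stated, were seeded at about 1000 cells per well, with 0.1% DMSO-treated cells as control. CCK8 reagent was added every 24 h and incubated 90 min at 37 °C, then OD read at 450 nm to build a proliferation curve. IC50 came from a dose-dependent viability series in A375.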

M14 [17] = test: Antiinvasive activity against human M14 cells at 2 uM by transwell assay; format: functional, cell-based; how it was run: as §1
A-375 [18] = test: Antimigratory activity against human A-375 cells overexpressing NICD at 2 uM by transwell assay; format: functional, cell-based; how it was run: as §1
A-375 [19] = test: Induction of apoptosis in human A-375 cells assessed as increase in cleaved Caspase-3 expression at 2 uM by Western blot analysis; format: functional, cell-based
M14 [20] = test: Induction of apoptosis in human M14 cells overexpressing NCID assessed as live cells by Annexin V-FITC/PI staining based flow cytometry (Rvb-95.1%); format: functional; details: dose 2 µM
A-375 [21] = test: Antiinvasive activity against human A-375 cells overexpressing NICD at 2 uM by transwell assay; format: functional, cell-based; how it was run: as §1
M14 [22] = test: Induction of apoptosis in human M14 cells overexpressing NICD assessed as increase in cleaved Caspase-3 expression at 2 uM by Western blot analysis; format: functional, cell-based
M14 [23] = test: Antiproliferative activity against human M14 cells overexpressing NICD assessed as reduction in cell proliferation at 2 uM by CCK-8 assay; format: functional, cell-based; how it was run: as §2
A-375 [24] = test: Induction of apoptosis in human A-375 cells overexpressing […] assessed as early apoptotic cells by Annexin V-FITC/PI staining based flow cytometry (Rvb-0.43%); format: functional; details: dose 2 µM
A-375 [25] = test: Cytotoxicity against human A-375 cells assessed as effect on cell survival at <0.5 nM by CCK-8 assay; format: functional, cell-based

inhibition [2]: Active | inhibition [7]: Active | inhibition [11]: Active | inhibition [12]: Active
SMILES: COc1cc2c(NC3CCN(C(C)C)CC3)nc(N3CCC(F)(F)CC3)nc2cc1OCCCN1CCCC1
Activity (M14 [1]): Active | Activity (A-375 [3]): 3.59% | Activity (A-375 [4]): 0.27% | Activity (M14 [5]): Active | Activity (A-375 [6]): Active | Activity (A-375 [8]): Active | Activity (M14 [9]): 0.75% | Activity (M14 [10]): 4.8% | Activity (A-375 [13]): 5.17% | Activity (M14 [14]): 0.76% | Activity (M14 [15]): 0.27% | Activity (A-375 [16]): inactive | Activity (M14 [17]): Active | Activity (A-375 [18]): inactive | Activity (A-375 [19]): Active | Activity (M14 [20]): 94.9% | Activity (A-375 [21]): inactive | Activity (M14 [22]): inactive | Activity (M14 [23]): inactive | Activity (A-375 [24]): 0.75% | Activity (A-375 [25]): inactive
